# Results published in ChEMBL document CHEMBL4038284, “Synthesis of novel quinoline-based 4,5-dihydro-1H-pyrazoles as potential anticancer, antifungal, antibacterial and antiprotozoal agents” (Eur J Med Chem, 2017).
# Legend:
# Candida albicans [1] = test: Growth inhibition of Candida albicans ATCC 10231 at 250 ug/ml incubated for 48 hrs under dark condition by broth microdilution method relative to control; format: functional; details: ATCC 10231, 48 h, read-out: GI
# Procedure, shortened: (§1)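 CLSI M27-A3 broth microdilution in RPMI-1640, DMSO ≤1%. Inoculum 1-5 × 10^3 CFU/mL. Incubated 48 h at 30 °C, dark. % inhibition = 100 − (OD405 test − sterility control)/(OD405 growth control − sterility control), with growth and sterility control wells. Triplicate.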
# Klebsiella pneumoniae [2] = test: Antibacterial activity against ESBL positive Klebsiella pneumoniae ATCC 700603 after 24 hrs by resazurin dye based microdilution assay; format: functional; details: Klebsiella pneumoniae, 700603, 24 h
# Procedure, shortened: (§2)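 MIC taken as the lowest concentration giving visible inhibition and/or by resazurin (1 mg/mL). Gentamicin was the control. Run in duplicate, repeated at least three times.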
# Trypanosoma cruzi = test: Antitrypanosomal activity against Trypanosoma cruzi Tulahuen intracellular amastigote harboring LacZ infected in human U937 cells after 72 hrs by CPRG/Nonidet reagent based spectrophotometric method; format: functional, cell-based; details: U-937, 72 h
# Procedure, shortened: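 U-937 cells at 2.5 × 10^5 cells/mL in RPMI-1640 with 10% serum and 0.1 µg/mL PMA were infected with β-galactosidase-transfected Tulahuen epimastigotes at 5 parasites per cell. Infected cells were exposed to 50, 12.5, 3.125 and 0.78 µg/mL for 72 h. CPRG (100 uM) and 0.1% Nonidet P-40 were added for 3 h, read at 570 nm. EC50 by Probit. Triplicate, at least two experiments; benznidazole as reference.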
# Cryptococcus neoformans [3] = test: Growth inhibition of Cryptococcus neoformans ATCC 32264 at 15.62 ug/ml incubated for 48 hrs under dark condition by broth microdilution method relative to control; format: functional; details: ATCC 32264, 48 h, read-out: GI; procedure, shortened: as §1
# Candida albicans [4] = test: Growth inhibition of Candida albicans ATCC 10231 at 15.62 ug/ml incubated for 48 hrs under dark condition by broth microdilution method relative to control; format: functional; details: ATCC 10231, 48 h, read-out: GI; procedure, shortened: as §1
# Cryptococcus neoformans [5] = test: Growth inhibition of Cryptococcus neoformans ATCC 32264 at 250 ug/ml incubated for 48 hrs under dark condition by broth microdilution method relative to control; format: functional; details: ATCC 32264, 48 h, read-out: GI; procedure, shortened: as §1
# Cryptococcus neoformans [6] = test: Growth inhibition of Cryptococcus neoformans ATCC 32264 at 125 ug/ml incubated for 48 hrs under dark condition by broth microdilution method relative to control; format: functional; details: ATCC 32264, 48 h, read-out: GI; procedure, shortened: as §1
# Staphylococcus aureus [7] = test: Antibacterial activity against vancomycin-intermediate Staphylococcus aureus after 24 hrs by resazurin dye based microdilution assay; format: functional; procedure, shortened: as §2
# Staphylococcus aureus [8] = test: Antibacterial activity against methicillin-resistant Staphylococcus aureus ATCC 43300 after 24 hrs by resazurin dye based microdilution assay; format: functional; details: ATCC 43300, 24 h
# Procedure, shortened: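 Broth microdilution in Mueller Hinton broth, inoculum 5 × 10^5 – 8 × 10^5. Compound stocks diluted in MHB with 5% DMSO and 0.1% Tween 80. Incubation 24 h at 35-37 °C. MIC is the lowest concentration with visible growth inhibition and/or by resazurin (1 mg/mL) read-out. Gentamicin as control. Run in duplicate, replicated at least three times.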
# Neisseria gonorrhoeae = test: Antibacterial activity against beta lactamase positive Neisseria gonorrhoeae ATCC 31426 by oxidase test; format: functional
# Procedure, shortened: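 Agar dilution MIC on GC agar with 1% isovitalex containing increasing compound concentrations. Plates inoculated with about 1×10^4 CFU (5 µL). MIC is the lowest concentration that inhibited growth, with growth confirmed by oxidase test. Run in duplicate, repeated at least three times.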
# Cryptococcus neoformans [9] = test: Growth inhibition of Cryptococcus neoformans ATCC 32264 at 62.5 ug/ml incubated for 48 hrs under dark condition by broth microdilution method relative to control; format: functional; details: ATCC 32264, 48 h, read-out: GI; procedure, shortened: as §1
# Leishmania panamensis = test: Antileshmanial activity against EpiR/GFP fused Leishmania panamensis MHOM/CO/87/UA140 intracellular amastigotes infected in human […] cells after 72 hrs by flow cytometric method; format: functional, cell-based; details: MHOM/CO/87/UA140, 72 h
# Procedure, shortened: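 PMA-treated U-937 cells (3 × 10^5 cells/mL) infected with stationary-phase GFP L. panamensis promastigotes (15:1), 3 h at 34 °C, then washed. After 24 h, compounds added at 50, 12.5, 3.125 and 0.78 µg/mL for 72 h at 37 °C. EC50 by Probit; triplicate, two experiments.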
# Candida albicans [10] = test: Growth inhibition of Candida albicans ATCC 10231 at 125 ug/ml incubated for 48 hrs under dark condition by broth microdilution method relative to control; format: functional; details: ATCC 10231, 48 h, read-out: GI; procedure, shortened: as §1
# Cryptococcus neoformans [11] = test: Growth inhibition of Cryptococcus neoformans ATCC 32264 at 31.25 ug/ml incubated for 48 hrs under dark condition by broth microdilution method relative to control; format: functional; details: ATCC 32264, 48 h, read-out: GI; procedure, shortened: as §1
# Cryptococcus neoformans [12] = test: Growth inhibition of Cryptococcus neoformans ATCC 32264 at 3.4 ug/ml incubated for 48 hrs under dark condition by broth microdilution method relative to control; format: functional; details: ATCC 32264, 48 h, read-out: GI
# Candida albicans [13] = test: Antifungal activity against Candida albicans ATCC 10231 incubated for 48 hrs under dark condition by broth microdilution method; format: functional; details: ATCC 10231, 48 h
# Procedure, shortened: (§3)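 CLSI M27-A3 broth microdilution in RPMI-1640, DMSO ≤1%, compounds at 250-0.98 µg/mL final. Inoculum 1-5 × 10^3 CFU/mL. Incubated 48 h at 30 °C in a moist dark chamber, read at OD405. MIC80 and MIC50 taken from % inhibition dose-response curves (mean ± SEM, triplicate). Amphotericin B was the positive control.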
# Staphylococcus aureus [14] = test: Antibacterial activity against methicillin-sensitive Staphylococcus aureus ATCC 25923 after 24 hrs by resazurin dye based microdilution assay; format: functional; details: ATCC 25923, 24 h; procedure, shortened: as §2
# U-937 = test: Cytotoxicity against human U937 cells after 72 hrs by MTT assay; format: cell-based; details: u-937, 72 h
# Procedure, shortened: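 Exponentially growing U-937 at 1 × 10^5 cells/mL in RPMI-1640 with 10% FBS were exposed to 200, 50, 12.5 and 3.125 µg/mL for 72 h at 37 °C, 5% CO2. MTT for 3 h, stopped with isopropanol/SDS, formazan read at 570 nm, blank-corrected. LC50 by Probit from % viability against untreated cells. Triplicate, at least two independent experiments.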
# Candida albicans [15] = test: Growth inhibition of Candida albicans ATCC 10231 at 7.8 ug/ml incubated for 48 hrs under dark condition by broth microdilution method relative to control; format: functional; details: ATCC 10231, 48 h, read-out: GI; procedure, shortened: as §1
# Candida albicans [16] = test: Growth inhibition of Candida albicans ATCC 10231 at 31.25 ug/ml incubated for 48 hrs under dark condition by broth microdilution method relative to control; format: functional; details: ATCC 10231, 48 h, read-out: GI; procedure, shortened: as §1
# Escherichia coli = test: Antibacterial activity against Escherichia coli ATCC 25922 after 24 hrs by resazurin dye based microdilution assay; format: functional; details: ATCC 25922, 24 h; procedure, shortened: as §2
# Pseudomonas aeruginosa = test: Antibacterial activity against Pseudomonas aeruginosa ATCC 27853 after 24 hrs by resazurin dye based microdilution assay; format: functional; details: ATCC 27853, 24 h; procedure, shortened: as §2
# Candida albicans [17] = test: Growth inhibition of Candida albicans ATCC 10231 at 62.5 ug/ml incubated for 48 hrs under dark condition by broth microdilution method relative to control; format: functional; details: ATCC 10231, 48 h, read-out: GI; procedure, shortened: as §1
# Candida albicans [18] = test: Growth inhibition of Candida albicans ATCC 10231 at 3.4 ug/ml incubated for 48 hrs under dark condition by broth microdilution method relative to control; format: functional; details: ATCC 10231, 48 h, read-out: GI
# Cryptococcus neoformans [19] = test: Antifungal activity against Cryptococcus neoformans ATCC 32264 incubated for 48 hrs under dark condition by broth microdilution method; format: functional; details: ATCC 32264, 48 h; procedure, shortened: as §3
# Plasmodium falciparum = test: Antiplasmodial activity against chloroquine-sensitive Plasmodium falciparum 3D7 assessed as reduction in parasitic LDH activity after 48 hrs by Malstat reagent based […] method; format: functional; details: 3D7, 48 h
# Procedure, shortened: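 Unsynchronized P. falciparum 3D7 at 0.5% parasitemia and 1% hematocrit in RPMI with 3% Albumax II. Exposed to 100, 25, 6.25 and 1.56 µg/mL for 48 h at 37 °C under 90% N2/5% CO2/5% O2. After three freeze-thaw cycles, LDH measured with Malstat and NBT/PES, 1 h in the dark, read at 650 nm. IC50 by Probit; triplicate, ≥2 experiments.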
# Klebsiella pneumoniae [20] = test: Antibacterial activity against carbapenemase positive Klebsiella pneumoniae BAA 1705 after 24 hrs by resazurin dye based microdilution assay; format: functional; details: BAA 1705, 24 h; procedure, shortened: as §2
# Cryptococcus neoformans [21] = test: Growth inhibition of Cryptococcus neoformans ATCC 32264 at 7.8 ug/ml incubated for 48 hrs under dark condition by broth microdilution method relative to control; format: functional; details: ATCC 32264, 48 h, read-out: GI; procedure, shortened: as §1
smiles,measurement,setting,value
Clc1ccc(N2N=C(c3ccccc3)CC2c2cccc(Nc3ccnc4cc(Cl)ccc34)c2)cc1 (stereo not given),inhibition of growth at 250 µg/mL,Candida albicans [1],26.9%
same,MIC,Klebsiella pneumoniae [2],> 1000 µg/mL
same,EC50,Trypanosoma cruzi,15.1 µg/mL
same,inhibition of growth at 15.62 µg/mL,Cryptococcus neoformans [3],0%
same,inhibition of growth at 15.62 µg/mL,Candida albicans [4],8.78%
same,inhibition of growth at 250 µg/mL,Cryptococcus neoformans [5],61%
same,inhibition of growth at 125 µg/mL,Cryptococcus neoformans [6],46%
same,MIC,Staphylococcus aureus [7],> 1000 µg/mL
same,MIC,Staphylococcus aureus [8],> 1000 µg/mL
same,MIC,Neisseria gonorrhoeae,> 1000 µg/mL
same,inhibition of growth at 62.5 µg/mL,Cryptococcus neoformans [9],13.8%
same,EC50,Leishmania panamensis,15.7 µg/mL
same,inhibition of growth at 125 µg/mL,Candida albicans [10],18.9%
same,inhibition of growth at 31.25 µg/mL,Cryptococcus neoformans [11],5.92%
same,inhibition of growth at 3.4 µg/mL,Cryptococcus neoformans [12],0%
same,MIC50,Candida albicans [13],≥ 250 µg/mL
same,MIC80,Candida albicans [13],≥ 250 µg/mL
same,MIC,Staphylococcus aureus [14],> 1000 µg/mL
same,LC50,U-937,> 200 µg/mL
same,inhibition of growth at 7.8 µg/mL,Candida albicans [15],4.82%
same,inhibition of growth at 31.25 µg/mL,Candida albicans [16],10.5%
same,MIC,Escherichia coli,> 1000 µg/mL
same,MIC,Pseudomonas aeruginosa,> 1000 µg/mL
same,inhibition of growth at 62.5 µg/mL,Candida albicans [17],10.9%
same,inhibition of growth at 3.4 µg/mL,Candida albicans [18],2.71%
same,MIC50,Cryptococcus neoformans [19],250 µg/mL
same,MIC80,Cryptococcus neoformans [19],≥ 250 µg/mL
same,EC50,Plasmodium falciparum,10.3 µg/mL
same,MIC,Klebsiella pneumoniae [20],> 1000 µg/mL
same,inhibition of growth at 7.8 µg/mL,Cryptococcus neoformans [21],0%
